# Data taken from ChEMBL document CHEMBL5653631, “A Potent and Selective ULK1 Inhibitor Suppresses Autophagy and Sensitizes Cancer Cells to Nutrient Stress” (iScience, 2018).
# Key:
# [1] = molecular target: T1, Serine/threonine-protein kinase A-Raf (Homo sapiens) (UniProt P10398); assay: Inhibition of human recombinant ARAF at 40 nM related to control ULK1
# T1 sequence (whole entry): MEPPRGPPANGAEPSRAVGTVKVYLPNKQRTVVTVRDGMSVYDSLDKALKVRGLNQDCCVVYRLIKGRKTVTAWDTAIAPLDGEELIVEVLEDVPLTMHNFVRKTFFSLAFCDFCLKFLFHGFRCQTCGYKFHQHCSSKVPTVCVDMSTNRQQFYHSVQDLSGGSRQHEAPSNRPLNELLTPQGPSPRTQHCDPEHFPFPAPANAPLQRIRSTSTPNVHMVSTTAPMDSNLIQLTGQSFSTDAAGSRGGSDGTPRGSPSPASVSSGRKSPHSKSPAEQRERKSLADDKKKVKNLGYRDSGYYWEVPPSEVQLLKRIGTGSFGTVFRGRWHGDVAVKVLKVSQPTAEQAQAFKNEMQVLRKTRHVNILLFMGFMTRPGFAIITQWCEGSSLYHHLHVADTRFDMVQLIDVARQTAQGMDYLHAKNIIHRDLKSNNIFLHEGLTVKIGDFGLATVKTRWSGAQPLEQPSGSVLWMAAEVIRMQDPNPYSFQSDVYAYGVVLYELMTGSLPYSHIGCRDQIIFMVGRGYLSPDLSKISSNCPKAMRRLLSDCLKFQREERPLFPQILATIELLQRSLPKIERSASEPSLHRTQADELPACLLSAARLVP
# Outline: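 Radiometric activity assays in a panel of 327 human recombinant kinases, each run in duplicate at one inhibitor concentration. Activity remaining is expressed as percent of vehicle control, and percent inhibition is calculated as 100% minus percent activity remaining.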
# [2] = molecular target: Death-associated protein kinase 2 (Homo sapiens) (UniProt Q9UIK4); assay: Inhibition of human recombinant DAPK2 at 40 nM related to control ULK1
# Death-associated protein kinase 2 (Homo sapiens), sequence (Q9UIK4 whole entry, looked up): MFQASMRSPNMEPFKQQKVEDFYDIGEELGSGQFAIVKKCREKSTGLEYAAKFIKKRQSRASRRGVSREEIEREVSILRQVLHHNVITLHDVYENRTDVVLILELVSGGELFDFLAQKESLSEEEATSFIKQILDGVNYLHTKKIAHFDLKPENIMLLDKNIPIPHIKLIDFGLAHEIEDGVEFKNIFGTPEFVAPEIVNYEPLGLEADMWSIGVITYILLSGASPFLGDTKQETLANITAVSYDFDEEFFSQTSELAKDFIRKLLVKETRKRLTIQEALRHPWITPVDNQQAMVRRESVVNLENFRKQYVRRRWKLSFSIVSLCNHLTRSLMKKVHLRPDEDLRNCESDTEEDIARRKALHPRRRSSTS
# [3] = molecular target: Tyrosine-protein kinase SYK (Homo sapiens) (UniProt P43405); assay: Inhibition of human recombinant SYK at 40 nM related to control ULK1
# [4] = molecular target: Mitogen-activated protein kinase 9 (Homo sapiens) (UniProt P45984); assay: Inhibition of human recombinant JNK2 at 40 nM related to control ULK1
# Mitogen-activated protein kinase 9 (Homo sapiens), sequence (P45984 whole entry, looked up): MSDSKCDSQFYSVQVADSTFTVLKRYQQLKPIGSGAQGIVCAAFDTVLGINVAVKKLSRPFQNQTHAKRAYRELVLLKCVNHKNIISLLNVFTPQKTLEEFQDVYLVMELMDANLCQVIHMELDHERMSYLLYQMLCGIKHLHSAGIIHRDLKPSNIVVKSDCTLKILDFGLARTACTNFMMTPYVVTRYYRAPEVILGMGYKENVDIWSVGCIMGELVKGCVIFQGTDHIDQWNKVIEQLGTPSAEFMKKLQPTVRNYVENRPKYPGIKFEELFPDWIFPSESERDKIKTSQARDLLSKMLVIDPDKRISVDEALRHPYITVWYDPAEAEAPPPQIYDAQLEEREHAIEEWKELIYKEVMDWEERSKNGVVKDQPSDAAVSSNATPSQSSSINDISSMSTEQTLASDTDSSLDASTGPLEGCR
# [5] = molecular target: T2, Tyrosine-protein kinase ZAP-70 (Homo sapiens) (UniProt P43403); assay: Inhibition of human recombinant ZAP70 at 40 nM related to control ULK1
# T2 sequence (whole entry): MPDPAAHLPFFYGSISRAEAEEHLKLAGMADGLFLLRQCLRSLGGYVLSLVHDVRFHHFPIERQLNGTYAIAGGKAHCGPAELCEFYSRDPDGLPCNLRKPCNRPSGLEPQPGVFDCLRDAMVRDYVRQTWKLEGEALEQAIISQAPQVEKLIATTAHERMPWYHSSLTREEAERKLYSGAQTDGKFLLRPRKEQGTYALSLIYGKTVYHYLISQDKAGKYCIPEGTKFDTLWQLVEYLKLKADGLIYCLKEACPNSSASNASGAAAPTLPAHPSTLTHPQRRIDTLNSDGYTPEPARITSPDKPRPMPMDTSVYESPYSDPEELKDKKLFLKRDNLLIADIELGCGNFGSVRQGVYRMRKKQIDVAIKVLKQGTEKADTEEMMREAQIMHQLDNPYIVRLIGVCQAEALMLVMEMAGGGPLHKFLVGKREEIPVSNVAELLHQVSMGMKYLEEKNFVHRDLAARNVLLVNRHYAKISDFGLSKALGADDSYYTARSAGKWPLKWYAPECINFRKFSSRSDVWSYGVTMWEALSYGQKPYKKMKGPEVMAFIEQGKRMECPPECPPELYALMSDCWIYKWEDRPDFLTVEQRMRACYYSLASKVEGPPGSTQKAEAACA
# [6] = molecular target: Mitogen-activated protein kinase 1 (Homo sapiens) (UniProt P28482); assay: Inhibition of human recombinant Erk2 at 40 nM related to control ULK1
# Mitogen-activated protein kinase 1 (Homo sapiens), sequence (P28482 whole entry): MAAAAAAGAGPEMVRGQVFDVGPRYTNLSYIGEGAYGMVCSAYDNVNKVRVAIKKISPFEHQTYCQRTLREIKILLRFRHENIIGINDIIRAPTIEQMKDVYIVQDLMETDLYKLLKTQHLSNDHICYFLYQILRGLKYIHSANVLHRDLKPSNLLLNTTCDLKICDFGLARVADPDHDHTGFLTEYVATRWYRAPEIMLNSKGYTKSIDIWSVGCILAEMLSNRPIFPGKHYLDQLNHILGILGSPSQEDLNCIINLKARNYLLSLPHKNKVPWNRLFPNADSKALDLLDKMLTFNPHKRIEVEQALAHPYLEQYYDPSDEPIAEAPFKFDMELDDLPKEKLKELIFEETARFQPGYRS
# [7] = molecular target: Glycogen synthase kinase-3 alpha (Homo sapiens) (UniProt P49840); assay: Inhibition of human recombinant GSK3A at 40 nM in presence of ATP by radiometric assay relative to control
# Glycogen synthase kinase-3 alpha (Homo sapiens), sequence (P49840 2-483 limits assumed): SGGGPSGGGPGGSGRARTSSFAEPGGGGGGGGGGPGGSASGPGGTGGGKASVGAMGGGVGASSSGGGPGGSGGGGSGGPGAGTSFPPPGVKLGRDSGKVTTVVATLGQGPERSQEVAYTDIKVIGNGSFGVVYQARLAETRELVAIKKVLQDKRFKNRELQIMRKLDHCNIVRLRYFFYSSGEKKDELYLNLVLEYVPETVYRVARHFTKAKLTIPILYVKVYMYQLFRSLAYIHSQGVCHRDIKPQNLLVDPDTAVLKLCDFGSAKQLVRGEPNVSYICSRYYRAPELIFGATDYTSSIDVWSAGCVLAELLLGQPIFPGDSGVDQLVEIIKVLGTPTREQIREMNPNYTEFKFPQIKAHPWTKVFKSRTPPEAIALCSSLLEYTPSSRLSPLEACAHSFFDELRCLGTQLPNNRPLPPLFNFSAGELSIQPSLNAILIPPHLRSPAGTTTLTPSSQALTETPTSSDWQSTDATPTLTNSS
# [8] = molecular target: T3, Myotonin-protein kinase (Homo sapiens) (UniProt Q09013); assay: Inhibition of human recombinant DMPK1 at 500 nM in presence of ATP by radiometric assay relative to control
# T3 sequence (whole entry): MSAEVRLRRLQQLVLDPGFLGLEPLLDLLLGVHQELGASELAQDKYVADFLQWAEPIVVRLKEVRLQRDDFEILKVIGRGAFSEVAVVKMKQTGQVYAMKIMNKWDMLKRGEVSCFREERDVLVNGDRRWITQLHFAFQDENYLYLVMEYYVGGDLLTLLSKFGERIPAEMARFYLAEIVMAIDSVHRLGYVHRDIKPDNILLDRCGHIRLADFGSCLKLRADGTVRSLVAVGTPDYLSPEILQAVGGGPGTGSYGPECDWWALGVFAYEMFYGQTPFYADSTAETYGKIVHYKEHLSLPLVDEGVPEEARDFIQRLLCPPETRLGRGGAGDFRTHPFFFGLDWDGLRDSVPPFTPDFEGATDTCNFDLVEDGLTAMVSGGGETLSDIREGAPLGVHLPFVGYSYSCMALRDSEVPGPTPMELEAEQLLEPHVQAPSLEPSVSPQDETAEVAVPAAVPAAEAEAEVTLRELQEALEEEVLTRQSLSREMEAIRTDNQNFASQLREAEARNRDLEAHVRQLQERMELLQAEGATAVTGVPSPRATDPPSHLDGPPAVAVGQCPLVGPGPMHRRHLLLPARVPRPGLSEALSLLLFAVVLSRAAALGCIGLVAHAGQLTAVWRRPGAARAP
# [9] = molecular target: T1, Serine/threonine-protein kinase A-Raf (Homo sapiens); assay: Inhibition of human recombinant ARAF at 500 nM in presence of ATP by radiometric assay relative to control
# Outline: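 Panel of 327 recombinant human kinases, each assayed in vitro by radiometric activity assay in duplicate at a single inhibitor concentration per compound, chosen with reference to its ULK1 inhibition. Activity remaining was expressed as percent of vehicle control, and percent inhibition was calculated as 100 minus percent activity remaining.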
# [10] = molecular target: Casein kinase II subunit alpha (Homo sapiens) (UniProt P68400); assay: Inhibition of human recombinant CK2a1 at 15 nM in presence of ATP by radiometric assay relative to control
# Casein kinase II subunit alpha (Homo sapiens), sequence (P68400 whole entry, looked up): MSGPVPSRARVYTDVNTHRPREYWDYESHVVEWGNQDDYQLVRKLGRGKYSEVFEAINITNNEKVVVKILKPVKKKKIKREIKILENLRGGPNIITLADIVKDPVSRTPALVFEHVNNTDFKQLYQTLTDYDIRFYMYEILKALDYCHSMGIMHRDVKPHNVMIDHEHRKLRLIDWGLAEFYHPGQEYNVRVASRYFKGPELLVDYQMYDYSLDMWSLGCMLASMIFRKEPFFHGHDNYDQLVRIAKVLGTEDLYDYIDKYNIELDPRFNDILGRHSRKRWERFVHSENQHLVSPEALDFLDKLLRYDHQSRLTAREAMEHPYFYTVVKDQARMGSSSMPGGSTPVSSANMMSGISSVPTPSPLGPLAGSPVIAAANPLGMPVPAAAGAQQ
# [11] = molecular target: Tyrosine-protein kinase Fgr (Homo sapiens) (UniProt P09769); assay: Inhibition of human recombinant FGR at 15 nM related to control ULK1
# Tyrosine-protein kinase Fgr (Homo sapiens), sequence (P09769 2-529 limits assumed): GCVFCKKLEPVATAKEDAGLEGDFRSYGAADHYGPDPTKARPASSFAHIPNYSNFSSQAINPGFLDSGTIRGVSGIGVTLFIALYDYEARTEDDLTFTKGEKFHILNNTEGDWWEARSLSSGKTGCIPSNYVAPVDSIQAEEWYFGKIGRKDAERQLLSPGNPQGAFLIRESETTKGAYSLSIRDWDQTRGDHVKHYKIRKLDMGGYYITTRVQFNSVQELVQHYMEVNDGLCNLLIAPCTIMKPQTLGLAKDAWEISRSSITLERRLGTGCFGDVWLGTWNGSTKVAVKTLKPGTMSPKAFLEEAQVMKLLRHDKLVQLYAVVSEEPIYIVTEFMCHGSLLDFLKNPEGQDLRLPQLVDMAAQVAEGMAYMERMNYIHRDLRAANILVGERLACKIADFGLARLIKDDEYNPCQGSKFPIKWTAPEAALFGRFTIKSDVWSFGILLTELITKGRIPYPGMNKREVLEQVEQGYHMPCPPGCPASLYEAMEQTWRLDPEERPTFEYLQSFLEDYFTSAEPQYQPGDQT
structure (smiles),measurement,setting,value
O=C(N[C@@H](C1CC1)C(F)(F)F)c1cc(-c2cnn3cc(-c4ccc(F)cc4)cnc23)cs1,fold change (FC),[1],0
same,fold change (FC),[2],0
same,fold change (FC),[3],0
same,fold change (FC),[4],0.01
same,fold change (FC),[5],0
same,fold change (FC),[6],0
same,inhibition,[7],0%
CNC(=O)c1ccccc1Oc1nc(Nc2cc(OC)c(OC)c(OC)c2)ncc1Br,inhibition,[8],0%
same,inhibition,[9],0%
CC(C)[C@H](NC(=O)c1cc(-c2cnn3cc(-c4ccc(OCCN5CCCCC5)cc4)cnc23)cs1)C(F)(F)F,inhibition,[10],0%
same,fold change (FC),[11],0.49
